High-throughput results deposited in PubChem BioAssay by several laboratories.
hERG protect: hERG rescue from dofetilide block, primary screen, cell-based, CHO-hERG, FluxOR thallium flux, dofetilide IC70; Voltage-gated inwardly rectifying potassium channel KCNH2 (Homo sapiens), Q12809; dofetilide IC70 present; activation (rescue from dofetilide block), less the hit threshold, % at 10 µM; 310,000 tested, 0.51% active; AID 1511, 2009;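 active = activation above the mean of controls blocked by dofetilide plus 5 SD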;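 note: thallium influx through hERG after potassium depolarization seen as dye fluorescence rise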
KCNQ1 block: inhibitors of human KCNQ1 channel, primary screen, cell-based, thallium flux, high-throughput. AID 2642, 2010. CHO-K1 KCNQ1, FluxOR thallium flux fluorescence; stronger effect = higher value. Potassium voltage-gated channel subfamily KQT member 1 (Homo sapiens), P51787. 310,000 tested, 1.3% active. B-score at 10 µM;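 active = compounds whose thallium flux B-score, printed positive for inhibition, exceeds three library SD while starting fluorescence stays within three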;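 note: channel opened by potassium depolarization with thallium stimulus after 20 min compound exposure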
KCNQ1 act: potentiators or activators of KCNQ1 channel, primary screen, cell-based, thallium flux, high-throughput; CHO-K1 KCNQ1, thallium flux FluxOR fluorescence; stronger effect = higher value; AID 2648, 2010; B-score at 10 µM; 310,000 tested, 0.35% active;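 active = fluorescence ratio B-score, a plate-corrected score, at least three library SD, with initial intensity B-score within 5 SD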
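System: CHO-K1 cells stably expressing KCNQ1 / Medium: assay buffer for compound exposure, DMSO matched across wells / Reagent: thallium- and potassium-containing depolarizing buffer / Compound: one concentration, matched DMSO / Incubation: 20 min compound pretreatment at room temperature / Measured by: kinetic FluxOR fluorescence, 10 s baseline plus 110 s post-stimulus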
KCNK9 block: KCNK9 potassium channel inhibitors, primary screen, HEK293 cells, thallium flux. AID 488922, 2010. FluxOR thallium flux fluorescence; stronger effect = lower value. 310,000 tested, 1.2% active. B-score at 10 µM;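 active = ratio B-score over 3 SD below the library mean, with starting fluorescence within 5 SD of its mean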;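 note: negative B-score means less thallium flux so channel inhibition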
Cl transport mod: KCC2 cotransporter modulators, thallium flux, primary screen, cell-based, HEK293 KCC2, FluoZin-2 fluorescence, MLSMR | KCC2 cells, thallium flux FluoZin-2 fluorescence | 190,000 tested, 2.2% active | B-score of Tl+ flux slope (higher = more flux/activation; lower = inhibition) at 10 µM;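 active = thallium flux slope and its plate-corrected score both differing from the plate sample mean at a set confidence after two filtering rounds, in either direction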;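 note: slope of fluorescence scaled to starting intensity during 10 to 20 s after thallium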
KCNK3 block: human KCNK3 channel inhibitors, primary screen, CHO cells, FluxOR thallium flux, B-score; B-score at 10 µM; Potassium channel subfamily K member 3 (Homo sapiens), O14649; AID 602410, 2012; 340,000 tested, 0.84% active; FluxOR fluorescence; stronger effect = lower value;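 active = B-score under library mean minus 4 SD, starting fluorescence ratio at most library mean plus 5 SD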;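 note: more negative B-score means stronger inhibition of thallium flux through KCNK3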
Target sequence (O14649 whole entry, looked up): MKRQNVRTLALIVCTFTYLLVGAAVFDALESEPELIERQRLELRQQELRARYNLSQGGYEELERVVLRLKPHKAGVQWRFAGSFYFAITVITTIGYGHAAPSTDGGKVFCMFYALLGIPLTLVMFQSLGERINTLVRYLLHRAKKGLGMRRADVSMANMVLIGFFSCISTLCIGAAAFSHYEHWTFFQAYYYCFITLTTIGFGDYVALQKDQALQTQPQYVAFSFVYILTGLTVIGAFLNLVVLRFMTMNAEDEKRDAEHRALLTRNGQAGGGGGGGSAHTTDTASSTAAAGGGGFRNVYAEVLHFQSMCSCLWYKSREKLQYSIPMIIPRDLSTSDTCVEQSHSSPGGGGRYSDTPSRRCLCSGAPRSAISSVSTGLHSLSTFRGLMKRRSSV
* hit, by the source's call; i = inactive; x = no result given. Only some compounds are listed: those with a hit (about 4.1% of all), similar ones and a draw of the others.

SMILES	hERG protect	KCNQ1 block	KCNQ1 act	KCNK9 block	Cl transport mod	KCNK3 block
O=C(CSc1nnc(SCc2cccc3ccccc23)s1)N/N=C/C=C/c1ccccc1[N+](=O)[O-]	-14	i	i	-7.5*	-1	i
COc1ccc(CNC(=O)Cc2csc(Nc3nc(=S)[nH]c4ccccc34)n2)cc1	-17	i	i	i	7*	i
CC(=O)c1c(C)[nH]c(C(=O)Nc2cccc(C(F)(F)F)c2)c1C	-9	i	7*	i	x	i
CCOc1ccc(NC(=O)c2ccc(NC(=O)CSc3nc4ccccc4c(=O)[nH]3)cc2)cc1	4.7*	i	i	i	0.11	i
COc1ccc(OCc2cc(C(=O)N3CCC(c4ccccc4)CC3)no2)c(Cl)c1	-5	i	i	i	x	i
COc1ccc(OC)c(/C=C2\SC(N3CCCC(C)C3)=NC2=O)c1 (stereo not given)	-13	7*	i	i	x	i
CCOC(=O)C1CCN(S(=O)(=O)c2ccccc2)CC1	-2	i	i	i	x	i
C/C(=N\Nc1nc(N2CCOCC2)nc(N2CCOCC2)n1)c1cccs1	-8	i	i	i	0.15	i
C=CCNC(=S)N1N=C(c2ccco2)CC1c1ccco1 (stereo not given)	x	x	x	x	x	i
CC(C)n1c(SCC(=O)NCc2ccco2)nc2c1c(=O)n(C)c(=O)n2C	-10	i	i	i	-0.007	i
O=C(c1ccc(S(=O)(=O)N2CCCC2)cc1)N1CCN(c2ccccc2)CC1	-8	i	i	i	x	i
COC(=O)CCSCC(=O)Nc1ccc(C)c(S(=O)(=O)N2CCCCC2)c1	-13	i	i	i	-0.22	i
CC1CC(C)C[N+](=C2C=C(N3CCCC3)CC(C)(C)C2)C1 (stereo not given)	-17	8*	i	i	1.7	i
CCn1c2ccccc2c2cc(NC(=O)COc3ccccc3)ccc21	5.4*	i	i	i	-0.0019	i
CC1=C(C(=O)N2CCCC(CCC(=O)NCc3ccccc3F)C2)OCCO1 (stereo not given)	-7	i	i	i	-0.34	i
Cn1c2ccccc2c2cc(/C=N/NC(=O)c3ccc(O)cc3O)ccc21	-18	i	i	i	x	i
Cc1cc(C)c(C(N)=O)c(SCC(=O)c2cc(C)n(-c3cc(C)on3)c2C)n1	x	x	x	x	x	i
CCOC(=O)c1cnc(SC)nc1Sc1ccccc1Cl	-10	6*	i	i	-0.74	i
Cc1ccccc1CN(C)CC(=O)Nc1ccccc1Oc1ccccc1	-14	i	i	-7.5*	-0.47	i
Cc1cc(OCc2cc(C(=O)N(C)Cc3ccccn3)no2)cc(C)c1Cl	-5	i	i	i	x	i
C[C@@H]1CN([C@@H](C)CO)C(=O)c2cc(NC(=O)Nc3ccc(F)cc3)ccc2O[C@@H]1CN(C)Cc1ccc(Oc2ccccc2)cc1	x	x	x	x	x	i
CCOC(=O)c1c(NC(=O)COC(=O)c2cnccn2)sc(C)c1C	x	x	x	x	x	i
Oc1ccc(C=NN=C2c3ccccc3-c3ccccc32)c(O)c1	x	x	x	x	x	-8.8*
O=[N+]([O-])c1ccccc1C=NN1CCCCCC1	x	x	x	x	x	i
O=C(c1ccccc1)N1CCc2ccccc21	-3	i	i	i	-0.44	i
SMILES	hERG protect	KCNQ1 block	KCNQ1 act	KCNK9 block	Cl transport mod	KCNK3 block
CCOC(=O)c1sc(NC(=O)c2ccccc2C(=O)O)c(C(=O)OCC)c1C	-2	i	8*	i	x	i
Cc1ccc(C(=O)CC(=O)c2cc(Cl)ccc2O)cc1	-1	i	30*	i	x	i
CC(C#N)On1c(SC(C)C#N)nc2ccccc2c1=O (stereo not given)	-9	i	i	i	x	i
COc1ccc(NC(=O)c2ccc(COc3ccccc3Br)o2)cc1OC	-12	i	i	i	-6*	i
Cc1ccc(NC(=O)CCc2nc3ccccc3c(=O)[nH]2)cc1S(=O)(=O)N1CCOCC1	-12	i	i	i	x	i
O=C(Nc1cc([N+](=O)[O-])ccc1O)c1cccc([N+](=O)[O-])c1	-9	7*	i	i	x	i
COCCn1c(-c2ccc(OC)cc2)cnc1SCC(=O)Nc1ccc(OC)cc1OC	-6	6*	i	i	-1.6	i
CN(C(=O)c1cccc(NC(=O)Cc2ccc(NC(=O)C3CCCN(S(=O)(=O)c4cccc([N+](=O)[O-])c4)C3)cc2)c1)C1CCCC1 (stereo not given)	x	x	x	x	x	i
NS(=O)(=O)c1ccc(Nc2ncccc2[N+](=O)[O-])cc1	4.6*	i	i	i	-0.24	i
COc1ccccc1NS(=O)(=O)c1cccc(NS(=O)(=O)c2cc(C(=O)O)ccc2OC)c1	x	x	x	x	x	i
CCCCn1c(SCC(=O)NCc2ccco2)nc2ccccc2c1=O	-2	i	i	i	9.1*	i
CCc1ccc(N2CC(C(=O)N/N=C/c3ccccc3OC)CC2=O)cc1 (stereo not given)	-8	i	i	i	x	i
CC(OC(=O)c1ccc2c(c1)OCCO2)C(=O)c1ccccc1 (stereo not given)	-11	i	i	i	x	i
CCC(C)(C)n1nnnc1C(c1ccc(C)cc1)N(Cc1ccco1)Cc1cccs1 (stereo not given)	-3	i	i	-6.9*	-1.1	i
CCn1nc(NS(=O)(=O)c2ccc([N+](=O)[O-])cc2)c2cc3cccc(C)c3nc21	-7	9*	i	i	x	i
CCCCOc1ccc(C(=O)NNC(=S)NC(=O)CC)cc1	-12	i	i	i	36*	i
Cc1cccc(NC(=O)CN2CCN(C(=O)CN3C(=O)NC4(CCCCC4C)C3=O)CC2)c1C (stereo not given)	x	x	x	x	x	i
CCCn1c(CN2CCN(C(=O)OCC)CC2)nc2cc([N+](=O)[O-])ccc21	-9	i	i	i	x	i
CCN(CC)c1ccc(S(=O)(=O)N2CCOCC2)cc1NC(=O)Cn1nc(C)c([N+](=O)[O-])c1C	x	x	x	x	x	i
CCOC(=O)c1sc2nc(COC(=O)c3c(F)cccc3F)[nH]c(=O)c2c1C	-9	i	i	i	1.1	i
